Data set [1] deals with T1, Monoglyceride lipase (Homo sapiens) (UniProt Q99685).
T1 sequence (whole entry): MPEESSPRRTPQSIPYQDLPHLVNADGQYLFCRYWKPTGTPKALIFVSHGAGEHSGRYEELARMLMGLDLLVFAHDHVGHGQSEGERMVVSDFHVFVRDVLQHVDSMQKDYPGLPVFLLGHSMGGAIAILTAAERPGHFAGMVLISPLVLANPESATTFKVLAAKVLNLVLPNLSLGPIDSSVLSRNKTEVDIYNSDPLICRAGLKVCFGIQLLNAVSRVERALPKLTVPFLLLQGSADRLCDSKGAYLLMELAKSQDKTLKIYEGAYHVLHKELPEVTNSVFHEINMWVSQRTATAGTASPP
The data set is described as follows: Inhibition of MAGL (unknown origin) at 30 uM.

Data set [2] can be described thus: Metabolic stability in human liver microsomes assessed as residual compound at 3 uM preincubated for 2 mins followed by NADPH addition measured after 10 mins by LC-MS analysis. As to conditions: read-out: Stability. Type of data set: ADME. In general terms: Microsomes from liver hold many membrane-bound enzymes, among them those of drug oxidation.
Data set [3] is described as follows: Metabolic stability in rat liver microsomes assessed as residual compound at 3 uM preincubated for 2 mins followed by NADPH addition measured after 10 mins by LC-MS analysis. Type of data set: ADME. The note with it: read-out: Stability.
Data set [4] can be described thus: Metabolic stability in mouse liver microsomes assessed as residual compound at 3 uM preincubated for 2 mins followed by NADPH addition measured after 10 mins by LC-MS analysis. Type of data set: ADME. As to conditions: read-out: Stability.
In data set [5] the target is T2, Diacylglycerol lipase-alpha (Homo sapiens, UniProt Q9Y4D2).
T2 sequence (Q9Y4D2 whole entry): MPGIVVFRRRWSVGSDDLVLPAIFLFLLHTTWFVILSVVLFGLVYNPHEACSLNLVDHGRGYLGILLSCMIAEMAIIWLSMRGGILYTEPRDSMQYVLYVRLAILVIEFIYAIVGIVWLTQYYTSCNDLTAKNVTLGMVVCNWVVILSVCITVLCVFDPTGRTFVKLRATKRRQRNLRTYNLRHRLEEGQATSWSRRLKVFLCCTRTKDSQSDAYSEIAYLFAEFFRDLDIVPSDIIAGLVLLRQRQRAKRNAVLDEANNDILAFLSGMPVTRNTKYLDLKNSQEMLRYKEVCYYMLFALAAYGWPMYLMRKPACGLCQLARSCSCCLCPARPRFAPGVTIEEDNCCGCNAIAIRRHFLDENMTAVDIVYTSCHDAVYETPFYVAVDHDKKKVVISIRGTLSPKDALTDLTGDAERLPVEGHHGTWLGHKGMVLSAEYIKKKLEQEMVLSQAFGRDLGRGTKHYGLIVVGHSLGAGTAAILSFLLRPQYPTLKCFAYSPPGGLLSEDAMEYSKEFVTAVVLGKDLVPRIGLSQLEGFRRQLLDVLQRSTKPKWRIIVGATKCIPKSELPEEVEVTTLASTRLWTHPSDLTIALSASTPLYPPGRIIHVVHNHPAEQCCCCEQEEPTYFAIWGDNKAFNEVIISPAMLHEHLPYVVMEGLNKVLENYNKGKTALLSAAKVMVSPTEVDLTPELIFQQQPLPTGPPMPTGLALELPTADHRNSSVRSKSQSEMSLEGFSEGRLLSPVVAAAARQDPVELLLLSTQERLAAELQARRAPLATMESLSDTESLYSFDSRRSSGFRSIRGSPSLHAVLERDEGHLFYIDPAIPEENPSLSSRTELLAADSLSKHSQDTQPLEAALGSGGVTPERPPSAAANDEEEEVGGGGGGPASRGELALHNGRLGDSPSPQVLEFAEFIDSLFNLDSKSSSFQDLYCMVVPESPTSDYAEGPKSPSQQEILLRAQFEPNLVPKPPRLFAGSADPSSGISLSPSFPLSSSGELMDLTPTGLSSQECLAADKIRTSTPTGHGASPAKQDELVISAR
Description: Inhibition of full length human C-terminal HA-tagged DAGLalpha expressed in HEK293 cell membrane using DAG as substrate incubated for 20 mins by LC-MS analysis. Type of data set: cell-based. Summed up: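 Cell-free DAGL-α enzyme assay run at pH 6.5. IC50 values are reported, with replicate counts (n) given per value.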

The test system of data set [6] is Mus musculus. The data set is described as follows: In vivo inhibition of DAGLalpha in ip dosed mouse assessed as reduction in 2-AG level in liver. Type of data set: functional, organism-based.
Data set [7] deals with T3, Diacylglycerol lipase-beta (Homo sapiens, UniProt Q8NCG7).
T3 sequence (Q8NCG7 whole entry): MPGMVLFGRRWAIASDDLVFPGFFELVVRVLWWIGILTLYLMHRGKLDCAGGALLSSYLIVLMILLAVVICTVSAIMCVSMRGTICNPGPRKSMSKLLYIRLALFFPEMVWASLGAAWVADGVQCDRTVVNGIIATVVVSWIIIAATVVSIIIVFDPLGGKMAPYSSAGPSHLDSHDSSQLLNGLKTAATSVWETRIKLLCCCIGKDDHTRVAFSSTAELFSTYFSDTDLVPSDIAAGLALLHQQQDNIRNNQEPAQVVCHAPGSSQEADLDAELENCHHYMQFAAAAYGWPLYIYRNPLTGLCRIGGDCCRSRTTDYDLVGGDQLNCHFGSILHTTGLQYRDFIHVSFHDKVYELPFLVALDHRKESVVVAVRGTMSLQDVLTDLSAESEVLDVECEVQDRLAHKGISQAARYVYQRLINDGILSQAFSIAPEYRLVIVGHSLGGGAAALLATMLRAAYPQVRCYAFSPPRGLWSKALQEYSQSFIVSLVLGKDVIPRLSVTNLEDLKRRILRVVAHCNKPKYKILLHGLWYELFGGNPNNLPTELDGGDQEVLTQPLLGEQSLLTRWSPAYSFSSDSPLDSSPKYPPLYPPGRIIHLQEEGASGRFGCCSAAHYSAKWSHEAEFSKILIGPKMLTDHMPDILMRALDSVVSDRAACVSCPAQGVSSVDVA
Description: Inhibition of DAGLbeta (unknown origin).

The target of data set [8] is T2, Diacylglycerol lipase-alpha. The data set is described as follows: Inhibition of full length human C-terminal HA-tagged DAGLalpha expressed in HEK293 cells using DAG as substrate assessed as reduction in intracellular 2-AG level incubated for 20 mins by LC-MS analysis. Type of data set: cell-based.
For data set [9], the system named is HEK293. Description: Selectivity ratio of IC50 for full length human C-terminal HA-tagged DAGLalpha expressed in HEK293 cell membrane to IC50 for DAGLbeta (unknown origin). It is filed as cell-based.
Data set [10] addresses T4, Pancreatic triacylglycerol lipase (Sus scrofa) (UniProt P00591).
T4 sequence (whole entry): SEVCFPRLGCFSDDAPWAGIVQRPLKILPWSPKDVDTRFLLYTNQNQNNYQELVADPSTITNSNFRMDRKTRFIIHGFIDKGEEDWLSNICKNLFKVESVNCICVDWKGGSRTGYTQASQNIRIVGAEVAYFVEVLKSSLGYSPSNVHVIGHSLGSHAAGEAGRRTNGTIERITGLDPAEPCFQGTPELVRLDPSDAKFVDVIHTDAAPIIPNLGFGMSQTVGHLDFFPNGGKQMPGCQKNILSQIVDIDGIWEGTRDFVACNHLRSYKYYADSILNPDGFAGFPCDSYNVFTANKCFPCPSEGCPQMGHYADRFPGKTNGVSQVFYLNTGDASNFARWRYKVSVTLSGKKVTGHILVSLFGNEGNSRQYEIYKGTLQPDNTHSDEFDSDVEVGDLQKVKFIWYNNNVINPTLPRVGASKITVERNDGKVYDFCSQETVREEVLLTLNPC
Description: Inhibition of porcine pancreatic lipase at 30 uM.

The target of data set [11] is T5, Diacylglycerol lipase-alpha (Homo sapiens) (UniProt Q9Y4D2).
T5 sequence (whole entry): T2 sequence (Q9Y4D2 whole entry)
Description: Ratio of IC50 for full length human C-terminal HA-tagged DAGLalpha expressed in HEK293 cells assessed as reduction in intracellular 2-AG level to IC50 for full length human C-terminal HA-tagged DAGLalpha expressed in HEK293 cell membrane. It is filed as cell-based.

The target of data set [12] is Cytochrome P450 3A4 (Homo sapiens, UniProt P08684). The data set is described as follows: Inhibition of CYP3A4 in human liver microsomes using midazolam as substrate incubated for 5 mins by LC-MS analysis.
Data set [13] has as its target Cytochrome P450 2C9 (Homo sapiens, UniProt P11712). The data set is described as follows: Inhibition of CYP2C9 in human liver microsomes using diclofenac as substrate incubated for 10 mins by LC-MS analysis.
Data set [14] concerns the target Cytochrome P450 2C19 (Homo sapiens, UniProt P33261). Description: Inhibition of CYP2C19 in human liver microsomes using (S)-mephenytoin as substrate incubated for 5 mins by LC-MS analysis.
Data set [15] concerns the target Cytochrome P450 2D6 (Homo sapiens, UniProt P10635). Description: Inhibition of CYP2D6 in human liver microsomes using dextromethorphan as substrate incubated for 7 mins by LC-MS analysis.
Data set [16] addresses Voltage-gated inwardly rectifying potassium channel KCNH2 (Homo sapiens, UniProt Q12809). Description: Inhibition of human ERG expressed in HEK293 cells by thallium flux assay.
The nature of data set [17]: physchem. As to conditions: octanol/phosphate buffer, pH 7.4.
Data set [18] in a line: Dissociation constant, pKa of compound at pH 2 to […] by spectrophotometric titration method. Type of data set: physicochemical.

This note sets out measurements from ChEMBL document CHEMBL3763072, “Structure activity relationship studies on chemically non-reactive glycine sulfonamide inhibitors of diacylglycerol lipase” (Bioorg Med Chem, 2016).

As a reminder, the IC50 is the concentration needed to halve the response being measured. Usually logD stands for the decadic logarithm of the distribution of all forms, ionised or not, between an organic phase and buffer at a given pH. By pKa is commonly meant the pH at which an ionisable group is half protonated. Low values mean a stronger acid or weaker base, high ones a weaker acid or stronger base.

Activity calls are given as the source filed them. The calls are words filed in the database; no cut-off is given here.

Cytochrome P450 3A4, sequence (P08684 whole entry): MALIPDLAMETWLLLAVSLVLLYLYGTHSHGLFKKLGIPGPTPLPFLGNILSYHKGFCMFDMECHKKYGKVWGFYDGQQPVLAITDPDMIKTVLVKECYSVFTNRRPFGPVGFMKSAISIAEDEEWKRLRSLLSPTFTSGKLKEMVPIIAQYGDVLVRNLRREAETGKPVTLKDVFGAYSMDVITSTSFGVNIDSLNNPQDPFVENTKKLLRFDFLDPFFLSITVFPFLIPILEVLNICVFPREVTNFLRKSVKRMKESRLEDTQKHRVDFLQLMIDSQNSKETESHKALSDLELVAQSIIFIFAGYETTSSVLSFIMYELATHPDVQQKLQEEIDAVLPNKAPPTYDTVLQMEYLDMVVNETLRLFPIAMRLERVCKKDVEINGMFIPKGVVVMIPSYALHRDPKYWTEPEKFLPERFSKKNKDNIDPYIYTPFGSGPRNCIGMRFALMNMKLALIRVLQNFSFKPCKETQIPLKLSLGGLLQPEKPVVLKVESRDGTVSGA
Cytochrome P450 2D6, sequence (P10635 whole entry): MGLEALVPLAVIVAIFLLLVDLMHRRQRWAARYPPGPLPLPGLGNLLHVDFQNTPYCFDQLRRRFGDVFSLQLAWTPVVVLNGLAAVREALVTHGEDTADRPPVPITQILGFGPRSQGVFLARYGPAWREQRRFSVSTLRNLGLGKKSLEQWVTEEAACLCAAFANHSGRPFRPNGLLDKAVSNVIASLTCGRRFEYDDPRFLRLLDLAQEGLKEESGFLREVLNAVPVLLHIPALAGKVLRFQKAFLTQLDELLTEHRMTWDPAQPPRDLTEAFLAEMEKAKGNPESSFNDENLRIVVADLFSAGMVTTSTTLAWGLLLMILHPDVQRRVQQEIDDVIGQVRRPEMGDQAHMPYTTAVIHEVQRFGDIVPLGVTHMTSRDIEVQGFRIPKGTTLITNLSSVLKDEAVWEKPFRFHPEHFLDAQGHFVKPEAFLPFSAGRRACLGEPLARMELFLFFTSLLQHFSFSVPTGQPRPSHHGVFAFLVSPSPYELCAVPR
Cytochrome P450 2C9, sequence (P11712 whole entry): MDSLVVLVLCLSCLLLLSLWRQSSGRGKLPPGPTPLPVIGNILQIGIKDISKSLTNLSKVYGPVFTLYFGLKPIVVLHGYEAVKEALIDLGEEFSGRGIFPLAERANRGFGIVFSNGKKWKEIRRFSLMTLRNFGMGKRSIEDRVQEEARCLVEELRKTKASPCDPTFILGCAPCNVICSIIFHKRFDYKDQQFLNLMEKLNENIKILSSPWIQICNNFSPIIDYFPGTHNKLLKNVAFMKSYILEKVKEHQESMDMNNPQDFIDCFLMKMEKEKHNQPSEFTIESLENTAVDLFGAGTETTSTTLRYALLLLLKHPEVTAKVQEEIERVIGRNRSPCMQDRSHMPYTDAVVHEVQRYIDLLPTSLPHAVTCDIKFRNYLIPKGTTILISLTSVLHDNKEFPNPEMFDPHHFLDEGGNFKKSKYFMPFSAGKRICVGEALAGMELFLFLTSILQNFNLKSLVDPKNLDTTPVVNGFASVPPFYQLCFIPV
Voltage-gated inwardly rectifying potassium channel KCNH2, sequence (Q12809 whole entry): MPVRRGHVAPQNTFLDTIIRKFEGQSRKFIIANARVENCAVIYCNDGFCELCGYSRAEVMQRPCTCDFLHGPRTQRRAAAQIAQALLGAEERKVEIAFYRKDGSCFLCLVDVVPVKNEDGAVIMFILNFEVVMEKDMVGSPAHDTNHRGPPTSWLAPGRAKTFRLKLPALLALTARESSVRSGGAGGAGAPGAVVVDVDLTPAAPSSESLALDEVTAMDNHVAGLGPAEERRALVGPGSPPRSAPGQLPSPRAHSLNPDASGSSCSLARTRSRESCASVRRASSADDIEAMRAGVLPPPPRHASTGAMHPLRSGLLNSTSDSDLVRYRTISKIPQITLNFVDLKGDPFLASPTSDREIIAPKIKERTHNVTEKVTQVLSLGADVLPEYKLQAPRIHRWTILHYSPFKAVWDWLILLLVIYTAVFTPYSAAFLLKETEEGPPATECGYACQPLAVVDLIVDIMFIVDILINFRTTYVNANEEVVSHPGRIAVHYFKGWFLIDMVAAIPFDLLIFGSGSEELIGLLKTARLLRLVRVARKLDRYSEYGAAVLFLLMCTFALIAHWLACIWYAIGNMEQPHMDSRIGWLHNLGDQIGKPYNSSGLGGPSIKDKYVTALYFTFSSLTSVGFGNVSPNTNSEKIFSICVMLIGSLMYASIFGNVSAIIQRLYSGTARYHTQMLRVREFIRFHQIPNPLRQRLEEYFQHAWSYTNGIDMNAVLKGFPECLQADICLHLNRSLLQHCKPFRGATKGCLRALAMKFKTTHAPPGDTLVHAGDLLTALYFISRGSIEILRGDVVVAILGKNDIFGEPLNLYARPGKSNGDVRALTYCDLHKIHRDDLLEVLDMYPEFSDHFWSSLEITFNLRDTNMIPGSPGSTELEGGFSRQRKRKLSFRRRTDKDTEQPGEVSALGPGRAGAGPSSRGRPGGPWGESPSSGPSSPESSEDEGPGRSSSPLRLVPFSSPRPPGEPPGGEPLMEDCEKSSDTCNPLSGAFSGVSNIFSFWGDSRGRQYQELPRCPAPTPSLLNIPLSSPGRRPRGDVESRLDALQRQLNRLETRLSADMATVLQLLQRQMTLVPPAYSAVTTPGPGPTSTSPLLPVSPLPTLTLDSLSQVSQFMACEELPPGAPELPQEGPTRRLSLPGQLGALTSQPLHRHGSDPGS
Cytochrome P450 2C19, sequence (P33261 whole entry): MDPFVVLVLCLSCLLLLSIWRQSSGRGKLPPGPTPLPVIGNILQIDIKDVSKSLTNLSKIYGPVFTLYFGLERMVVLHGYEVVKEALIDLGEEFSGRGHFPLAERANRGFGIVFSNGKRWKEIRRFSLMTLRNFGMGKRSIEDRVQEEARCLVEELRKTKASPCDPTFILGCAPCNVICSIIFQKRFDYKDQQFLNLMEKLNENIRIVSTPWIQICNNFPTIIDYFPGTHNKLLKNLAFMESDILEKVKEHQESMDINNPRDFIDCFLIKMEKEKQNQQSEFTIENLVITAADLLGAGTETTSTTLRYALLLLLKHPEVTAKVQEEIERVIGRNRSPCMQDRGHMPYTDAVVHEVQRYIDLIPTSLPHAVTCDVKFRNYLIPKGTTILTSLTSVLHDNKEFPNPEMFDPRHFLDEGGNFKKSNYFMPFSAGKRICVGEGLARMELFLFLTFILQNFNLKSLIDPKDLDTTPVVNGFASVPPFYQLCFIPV

For `O=C(O)CN(C1(c2ccc(-c3ccccc3OC(F)(F)F)cc2)CCC1)S(=O)(=O)c1ccc(OC(F)F)cc1`, the inhibition entry in data set [1] was “inactive”. The remaining at 10 min, 3 µM in data set [2] was found to be 78%; in [3], 100%; in data set [4], 100%.
Compound `O=C(O)CN(Cc1ccc(-c2ccc(Cl)cc2Cl)cc1)S(=O)(=O)c1ccc(OC(F)F)cc1` came in with an IC50 in data set [5] of 30 nM.
Regarding `O=C(O)CN(c1cccc(-c2cccc(Cl)c2Cl)c1)S(=O)(=O)c1ccc(OC(F)F)cc1`, in data set [1], the inhibition result is “inactive”. The IC50 in data set [5] worked out at 2.4 nM; in [7], 40 nM; in data set [8] it was 14.3 nM. Moreover, the inhibition entry in data set [6] is “Active”.
Take `O=C(O)CN(C1(c2cccc(-c3cc(Cl)cc(Cl)c3)c2)CCC1)S(=O)(=O)c1ccccc1Cl`: the IC50 in data set [5] is 510 nM.
Consider `CC1(C)CCc2cc(S(=O)(=O)N(CC(=O)O)Cc3cccc(-c4ccccc4)c3)ccc2O1`, for which the remaining at 10 min, 3 µM in data set [2] was 77%; in [3], 67%; in data set [4], 87%.
Regarding `O=C(O)CN(C1(c2ccc(-c3ccc(Cl)cc3Cl)cc2)CCC1)S(=O)(=O)c1ccc(OC(F)F)cc1`, the inhibition result in [1] and in data set [10] was “inactive” in each case. In addition, the Ratio IC50 in [9] is 24; in [11], 15. The results for the half-maximal inhibitory concentration (IC50) in [5], in data set [7] and in data set [8] were 6 nM, 146 nM and 88 nM, respectively.
For `C[C@H](c1ccc(-c2ccc(Cl)cc2Cl)cc1)N(CC(=O)O)S(=O)(=O)c1ccc(OC(F)F)cc1`, the concentration for half-maximal inhibition (IC50) stood at 19 nM in [5] and 100 nM in [8]. In addition, the Ratio IC50 in [11] was 5.
Consider `C[C@@H](c1ccc(-c2ccc(Cl)cc2Cl)cc1)N(CC(=O)O)S(=O)(=O)c1ccc(OC(F)F)cc1`, for which the IC50 in data set [5] was 18 nM.
For `O=C(O)CN(C1(c2cccc(-c3ccc(Cl)cc3Cl)c2)CCC1)S(=O)(=O)c1ccc(Cl)c(Cl)c1`, the inhibition entry in data set [1] is “inactive”.
Consider `O=C(O)CN(Cc1cccc(-c2ccccc2OC(F)(F)F)c1)S(=O)(=O)c1ccc(OC(F)F)cc1`, for which the results for the remaining at 10 min, 3 µM in data set [2] and in [3] were 80% and 100%, respectively. In addition, the half-maximal inhibitory concentration (IC50) amounted to 30000 nM in data set [12]; 40000 nM in data set [13]; 17 nM in [5]; 40000 nM in data set [14]; 40000 nM in [15]; 60 nM in data set [8]. The half-maximal inhibitory concentration (IC50) in data set [16] stood at 11000 nM. Besides, the Ratio IC50 in data set [11] is 4.
Compound `CC1(C)CCc2cc(S(=O)(=O)N(CC(=O)O)Cc3cccc4cccnc34)ccc2O1` showed a concentration for half-maximal inhibition (IC50) in data set [5] of 13500 nM. Moreover, the log distribution coefficient (logD) in data set [17] amounted to 0.5. In data set [18], the pKa turned out to be 2.
